Results published in article PMC11520665 (Critical Care, 2024).

Test: Safety: treatment-emergent adverse events
Type: in vivo, patients (adults)
Details: safety population
Outline: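 Post-hoc pooled data from two randomised, double-blind, double-dummy trials. The safety population was adults in the ICU at randomisation who received ≥1 dose. Dosing was IV test compound weekly (400 mg Day 1, 200 mg Day 8, optional later 200 mg) or IV comparator echinocandin daily (70 mg Day 1, then 50 mg/day). TEAEs ran from dosing to follow-up, coded MedDRA 23.0, graded mild/moderate/severe, and summarised descriptively.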

[1] = ICU at randomisation, n=46 rezafungin, n=67 caspofungin
[2] = ICU at randomisation, number of events per severity

## Caspofungin
[1]
  TEAE: Abdominal abscess, patients: 4 (6.0) n (%)
  TEAE: Abdominal pain, patients: 4 (6.0) n (%)
  TEAE: Acidosis, patients: 4 (6.0) n (%)
  TEAE: Acute kidney injury, patients: 4 (6.0) n (%)
  TEAE: Anaemia, patients: 7 (10.4) n (%)
  TEAE: Atrial fibrillation, patients: 3 (4.5) n (%)
  TEAE: Bradycardia, patients: 5 (7.5) n (%)
  TEAE: Constipation, patients: 4 (6.0) n (%)
  TEAE: Decubitus ulcer, patients: 5 (7.5) n (%)
  TEAE: Deep vein thrombosis, patients: 4 (6.0) n (%)
  TEAE: Diarrhoea, patients: 7 (10.4) n (%)
  TEAE: Dyspnoea, patients: 4 (6.0) n (%)
  TEAE: Fluid overload, patients: 2 (3.0) n (%)
  TEAE: Hyperkalaemia, patients: 5 (7.5) n (%)
  TEAE: Hypertension, patients: 3 (4.5) n (%)
  TEAE: Hypokalaemia, patients: 10 (14.9) n (%)
  TEAE: Hypotension, patients: 6 (9.0) n (%)
  TEAE: Insomnia, patients: 2 (3.0) n (%)
  TEAE: Multiple organ dysfunction syndrome, patients: 3 (4.5) n (%)
  TEAE: Nausea, patients: 4 (6.0) n (%)
  TEAE: Peripheral oedema, patients: 2 (3.0) n (%)
  TEAE: Pleural effusion, patients: 4 (6.0) n (%)
  TEAE: Pneumonia, patients: 2 (3.0) n (%)
  TEAE: Pneumothorax, patients: 4 (6.0) n (%)
  TEAE: Pyrexia, patients: 6 (9.0) n (%)
  TEAE: Respiratory failure, patients: 4 (6.0) n (%)
  TEAE: Sepsis, patients: 3 (4.5) n (%)
  TEAE: Septic shock, patients: 7 (10.4) n (%)
  TEAE: Vomiting, patients: 3 (4.5) n (%)
  ≥ 1 TEAE: 54 (80.6) n (%)
  ≥ 1 TEAE leading to study/drug discontinuation: 20 (29.9) n (%)
  ≥ 1 serious TEAE: 38 (56.7) n (%)
  ≥ 1 study drug-related TEAE: 11 (16.4) n (%)
  ≥ 1 study drug-related TEAE leading to study/drug discontinuation: 2 (3.0) n (%)
  ≥ 1 study drug-related serious TEAE: 4 (6.0) n (%)
[2]
  TEAE: Abdominal abscess, event severity (n): mild/moderate/severe: 0/0/4
  TEAE: Abdominal pain, event severity (n): mild/moderate/severe: 3/0/1
  TEAE: Acidosis, event severity (n): mild/moderate/severe: 2/2/0
  TEAE: Acute kidney injury, event severity (n): mild/moderate/severe: 1/1/2
  TEAE: Anaemia, event severity (n): mild/moderate/severe: 3/4/0
  TEAE: Atrial fibrillation, event severity (n): mild/moderate/severe: 1/2/0
  TEAE: Bradycardia, event severity (n): mild/moderate/severe: 2/3/0
  TEAE: Constipation, event severity (n): mild/moderate/severe: 3/1/0
  TEAE: Decubitus ulcer, event severity (n): mild/moderate/severe: 2/2/1
  TEAE: Deep vein thrombosis, event severity (n): mild/moderate/severe: 1/3/0
  TEAE: Diarrhoea, event severity (n): mild/moderate/severe: 4/3/0
  TEAE: Dyspnoea, event severity (n): mild/moderate/severe: 1/2/1
  TEAE: Fluid overload, event severity (n): mild/moderate/severe: 1/1/0
  TEAE: Hyperkalaemia, event severity (n): mild/moderate/severe: 2/2/1
  TEAE: Hypertension, event severity (n): mild/moderate/severe: 2/0/1
  TEAE: Hypokalaemia, event severity (n): mild/moderate/severe: 8/2/0
  TEAE: Hypotension, event severity (n): mild/moderate/severe: 3/3/1
  TEAE: Insomnia, event severity (n): mild/moderate/severe: 1/1/0
  TEAE: Multiple organ dysfunction syndrome, event severity (n): mild/moderate/severe: 0/0/3
  TEAE: Nausea, event severity (n): mild/moderate/severe: 1/3/0
  TEAE: Peripheral oedema, event severity (n): mild/moderate/severe: 1/1/0
  TEAE: Pleural effusion, event severity (n): mild/moderate/severe: 1/3/0
  TEAE: Pneumonia, event severity (n): mild/moderate/severe: 1/1/0
  TEAE: Pneumothorax, event severity (n): mild/moderate/severe: 1/3/0
  TEAE: Pyrexia, event severity (n): mild/moderate/severe: 5/1/0
  TEAE: Respiratory failure, event severity (n): mild/moderate/severe: 0/0/4
  TEAE: Sepsis, event severity (n): mild/moderate/severe: 0/0/3
  TEAE: Septic shock, event severity (n): mild/moderate/severe: 0/0/7
  TEAE: Vomiting, event severity (n): mild/moderate/severe: 2/1/0
Each event n = 1
  Study drug-related serious TEAEs, events: ventricular tachycardia, rectal haemorrhage, hypertransaminasaemia, and anaphylactic shock
Two patients
  Study drug-related TEAEs that led to study discontinuation, events: ventricular tachycardia and anaphylactic shock
